Reference: ChEMBL document CHEMBL4354791, “Different solid forms for optimizing route of administration of the herpes drug Pritelivir” (Medchemcomm, 2019)
In brackets after ≈: the same amount, converted by molar mass.

Assays:
Format in all cases: physicochemical
[1] = Saturated solubility of compound in transcutol p
[2] = Saturated solubility of compound in dimethyl isosorbide
[3] = Saturated solubility of compound in phenoxy ethanol
[4] = Saturated solubility of compound in buffer at pH 3.5
How it was run: (§1)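 Saturated solubility in the named medium (water or buffer at the stated pH), reported in mg ml−1. Levels below the detection limit are reported as BLOQ.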

[5] = Saturated solubility of compound in propylene glycol
[6] = Saturated solubility of compound in buffer at pH 5.5; how it was run: as §1
[7] = Saturated solubility of compound in buffer at pH 4.5; how it was run: as §1
[8] = Saturated solubility of compound in benzyl alcohol
[9] = Saturated solubility of compound in water; how it was run: as §1
[10] = Saturated solubility of compound in ethanol
[11] = Saturated solubility of compound in glycerin
[12] = Solubility of compound at pH 7.4; conditions: buffer
[13] = Saturated solubility of compound in oleyl-alcohol
[14] = Saturated solubility of compound in isopropanol
[15] = Saturated solubility of compound in buffer at pH 7; how it was run: as §1
[16] = Saturated solubility of compound in isopropyl myristate
[17] = Saturated solubility of compound in crodamol-GTC

| solubility thermodynamic [1] [µg/mL] | solubility ([2]; BLD = below limit of detection) | solubility thermodynamic [3] [µg/mL] | solubility [4] [µg/mL] | solubility thermodynamic [5] [µg/mL] | solubility thermodynamic [6] [µg/mL] | solubility [7] [µg/mL] | solubility [8] [µg/mL] | solubility ([9]; water, read-out: solubility) [µg/mL] | solubility thermodynamic [10] [µg/mL] | solubility thermodynamic [11] [µg/mL] | solubility [12] [µg/mL] | solubility [2] [µg/mL] | solubility thermodynamic [13] [µg/mL] | solubility thermodynamic [14] [µg/mL] | solubility thermodynamic [15] [µg/mL] | solubility thermodynamic [16] [µg/mL] | solubility thermodynamic [17] [µg/mL] | solubility ([9]; buffer, BLD = below limit of detection) | Compound |
| --- | --- | --- | --- | --- | --- | --- | --- | --- | --- | --- | --- | --- | --- | --- | --- | --- | --- | --- | --- |
| 1300 | Bld | 10700 | 1300 | 4700 | 200 | 400 | 2000 | 1200 | 700 | 13100 | – | – | – | – | – | – | – | – | CS(=O)(=O)O.Cc1nc(N(C)C(=O)Cc2ccc(-c3ccccn3)cc2)sc1S(N)(=O)=O [PRITELIVIR MESYLATE] |
| 44800 (≈ 111000 µM) | – | 2200 (≈ 5470 µM) | 100 (≈ 248 µM) | 28400 (≈ 70600 µM) | 100 (≈ 248 µM) | 100 (≈ 248 µM) | 2200 (≈ 5470 µM) | – | 300 (≈ 745 µM) | 500 (≈ 1240 µM) | 11.5 (≈ 28.6 µM) | 82300 (≈ 204000 µM) | 100 (≈ 248 µM) | 400 (≈ 994 µM) | 100 (≈ 248 µM) | 100 (≈ 248 µM) | 200 (≈ 497 µM) | Bld | Cc1nc(N(C)C(=O)Cc2ccc(-c3ccccn3)cc2)sc1S(N)(=O)=O [PRITELIVIR] |
